Assay results from different studies.
Each line is one published result; the experiments were not run side by side.
Target: Serine/threonine-protein kinase mTOR (MTOR, Homo sapiens, UniProt P42345)

`COCCOc1nc(-c2ccc(Cl)nc2)nc2c1CN(C(=O)c1ncn3ccccc13)CC2` has a remaining binding of 97% (cell-free assay; competition with immobilised ligand; 0.1 µM).
With `CC(C)(C)c1nc(-c2cccc(NS(=O)(=O)c3c(F)cccc3F)c2F)c(-c2ccnc(N)n2)s1` the remaining activity was 99% (enzyme activity; inhibitor; radiometric; 1 µM).
For `CCCOc1ccc(OC)c(F)c1C(=O)c1ccc(C(=O)N[C@@H]2CNC[C@H]2NC(=O)c2ccc3[nH]ncc3c2)cc1`, the remaining activity was 86% (enzyme activity; inhibitor; 10 µM).
For `CNCc1ccc(-c2cc(-c3nc(-c4ccc(S(=O)(=O)C(C)C)cc4)cnc3N)on2)cc1`, the inhibition was 37% (enzyme activity; inhibitor; 2 µM).
`Cn1cc(Cl)c2c(Oc3c(F)cc(Nc4cc(Cl)nc(N)n4)cc3F)ccnc21` gave a remaining binding of 85% (cell-free assay; competition with immobilised ligand; 0.1 µM).
With `O=C(CSc1nc2nccnc2c(=O)n1CCc1ccccc1)Nc1nccs1` the inhibition was 4% (enzyme activity; inhibitor; 10 µM).
The inhibition of `COc1cc2ncnc(Nc3ccc(Oc4ccccc4)c(C)c3C)c2cc1OC` is reported as 0% (enzyme activity; inhibitor; 1 µM).
The inhibition of `CCCS(=O)(=O)Nc1ccc(F)c(C(=O)c2c[nH]c3ncc(-c4ccc(Cl)cc4)cc23)c1F` is reported as less than 10% (enzyme activity; inhibitor; 1 µM).
`CCCCN(CCCC)C(=O)CN1C[C@@H](c2cc(OC)c3c(c2)OCO3)[C@H](C(=O)O)[C@H]1CC(C)(C)CCC` has a remaining binding of 100% (cell-free assay; competition with immobilised ligand; 1 µM).
With `CS(=O)(=O)Nc1cccc(-c2csc(NC(=O)CSc3nc4nccnc4c(=O)n3CCc3ccccc3)n2)c1` the inhibition was 1% (enzyme activity; inhibitor; 10 µM).
For `CNC(=O)Nc1ccc2c(c1)[C@@]1(CC2)OC(=O)N(CC(=O)N(Cc2ccc(F)cc2)[C@@H](C)C(F)(F)F)C1=O`, the remaining binding was 100% (cell-free assay; competition with immobilised ligand; 1 µM).
With `Cc1cc(NC(=O)c2cccc3cc(-c4cccc5[nH]nc(N)c45)ccc23)ccc1F` the activity vs control was 92% (enzyme activity; inhibitor; 0.1 µM).
For `Cc1cnc(NC2CCOCC2)nc1-n1cnc(C(=O)NC(CN)c2cc(F)cc(Cl)c2)c1` (centres unmarked), the remaining activity was 82% (enzyme activity; inhibitor; radiometric; 1 µM).
`Nc1ncnc2occ(-c3ccc(NC(=O)Nc4cc(C(F)(F)F)ccc4F)cc3)c12` has a remaining activity of 74% (enzyme activity; inhibitor; 20 µM).
The remaining binding of `N[C@@H]1CCN(c2nccc(-c3cnn4ncccc34)n2)C1` is reported as 99% (binding; 1 µM).
With `CN([C@@H]1CCc2c(CC(=O)O)c3ccccc3n2C1)S(=O)(=O)c1ccc(F)cc1` the remaining binding was 100% (cell-free assay; competition with immobilised ligand; 1 µM).
With `Cc1ccc(NC(=O)c2ccc(C)c(C(F)(F)F)c2)cc1C#Cc1nn(C2CCC(O)CC2)c2ncnc(N)c12` (centres unmarked) the remaining signal was 101% (cell-free assay; inhibitor; 10 µM).
